24 molecules from ChEMBL document CHEMBL1152534, “Synthesis of oxalamide and triazine derivatives as a novel class of hybrid 4-aminoquinoline with potent antiplasmodial activity” (Bioorg Med Chem, 2009) can be followed below.

Assay [1] in a line: Selectivity index, ratio of CC50 for african green monkey (Cercopithecus aethiops) Vero cells to IC50 for chloroquine-sensitive Plasmodium falciparum 3D7. In kind it is functional. Summed up: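 SI is Vero CC50 divided by the antiplasmodial IC50. For CC50, Vero (C-1008) cells at 1 × 10⁴ cells/well were exposed to varying compound concentrations for 72 h with an MTT read-out. CC50 is the concentration killing 50% of cells.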

Assay [2] deals with Plasmodium yoelii. The assay can be described thus: Antiplasmodial activity against Plasmodium yoelii infected in Swiss mice (Mus musculus) erythrocytes assessed as inhibition of beta-hematin formation after 16 hrs by fluorescence assay. Format: functional, organism-based. As to conditions: Plasmodium yoelii, 16 h; in the assay text read “absorbance measurement at 400 nm” for “fluorescence assay”; call rule not given here. In a few lines:
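Plasma came from P. yoelii-infected mouse blood at about 50% parasitemia, collected in citrate and centrifuged. The mix held 100 mM sodium acetate pH 5.1, 50 µL plasma and 100 µM hemin substrate in 1.0 mL, run in triplicate at 37 °C for 16 h with shaking. The pellet was dissolved in Tris-HCl pH 7.4 with 2.5% SDS. Absorbance at 400 nm; IC50 by non-linear regression.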

For a further assay, the system named is Plasmodium falciparum. The assay can be described thus: Antimalarial activity against chloroquine-sensitive Plasmodium falciparum 3D7 […] after 72 hrs by twofold serial dilution method. Format: functional, organism-based. Summed up:
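P. falciparum 3D7 erythrocyte culture, 2.5% cell suspension at 0.5% parasitaemia. Compounds were twofold serially diluted from 500 ng/mL (seven concentrations) in duplicate wells and incubated 72 h. Lysis buffer with SYBR Green I (Tris pH 7.5, EDTA, saponin, Triton X-100) was added, followed by 1 h at room temperature and a fluorescence read. IC50 from non-linear regression dose–response curves.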

Assay [3] deals with Plasmodium yoelii. In words: Antimalarial activity against chloroquine-resistant Plasmodium yoelii N67 infected in Swiss mice (Mus musculus) assessed as inhibition of parasitaemia at 50 mg/kg, intraperitoneally administered daily for 4 days measured on day 4 post-infection. In kind it is functional. Summed up:
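Swiss mice were inoculated with 1 × 10⁶ P. yoelii N-67 parasitized RBC on day 0. Groups of five received compound as an aqueous suspension with a few drops of Tween 80, at 50 mg/kg/day intraperitoneally once daily from day 0 to 3. Parasitaemia was read from thin smears on day 4, with group-mean percent suppression against untreated controls.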

[4] abbreviates: Plasmodium falciparum, 3D7, Vero, 72 h, read-out: IC50.

Converted amounts (≈) assume the structure as drawn. Some results are limits rather than exact numbers.

Turning to `CN1CCN(c2nc(NCCCNc3ccnc4cc(Cl)ccc34)nc(N3CCCCC3)n2)CC1`, the “Ratio CC50/IC50” value in assay [1] was 530.2. Besides, the IC50 in the assay with Plasmodium yoelii [2] amounted to 7.45 µg/mL (≈ 15 µM); in the assay on Plasmodium falciparum (setting [4]) it was 0.00913 µg/mL (≈ 0.0184 µM).
As for `O=C(C(=O)N1CCN(c2ccnc3cc(Cl)ccc23)CC1)c1c[nH]c2ccccc12`, in the assay with Plasmodium falciparum (vero), the IC50 result is “Not Active”.
The same measure, in the same setting: the same measure for `CN(C)CCNC(=O)C(=O)N1CCN(c2ccnc3cc(Cl)ccc23)CC1`: “Not Active”; for `O=C(NCCN1CCOCC1)C(=O)N1CCN(c2ccnc3cc(Cl)ccc23)CC1`: “Not Active”.
Take `CN(C)CCNc1nc(NCCCNc2ccnc3cc(Cl)ccc23)nc(N2CCCCC2)n1`: the “Ratio CC50/IC50” value in assay [1] is on record as 330.11. Besides, the IC50 came to 8.19 µg/mL (≈ 16.9 µM) with Plasmodium yoelii [2] and 0.0156 µg/mL (≈ 0.0323 µM) in the assay with Plasmodium falciparum (setting [4]).
In the same order, the values of `CN(C)CCNc1nc(NCCCNc2ccnc3cc(Cl)ccc23)nc(N2CCOCC2)n1` are 219.77, 7.94 µg/mL (≈ 16.3 µM) and 0.164 µg/mL (≈ 0.337 µM).
`Clc1ccc2c(NCCNc3nc(NCCN4CCOCC4)nc(N4CCCCC4)n3)ccnc2c1`: in the assay on Plasmodium falciparum (vero), the IC50 entry is “Not Active”.
As for `CCN(CC)CCNC(=O)C(=O)N1CCN(c2ccnc3cc(Cl)ccc23)CC1`, the “Ratio CC50/IC50” value in assay [1] is given as 1183.41. For the same molecule, the IC50 is less than 20 µg/mL with Plasmodium yoelii [2] and 0.042 µg/mL (≈ 0.1 µM) with Plasmodium falciparum (setting [4]).
In the case of `CN(C)CCNc1nc(NCCNc2ccnc3cc(Cl)ccc23)nc(N2CCOCC2)n1`, the “Ratio CC50/IC50” value in assay [1] amounted to 1291.71. Besides, the IC50 was determined as 8.1 µg/mL (≈ 17.2 µM) with Plasmodium yoelii [2] and 0.0394 µg/mL (≈ 0.0835 µM) in the assay on Plasmodium falciparum (setting [4]).
In the same order, the values of `Clc1ccc2c(NCCNc3nc(NCCN4CCOCC4)nc(N4CCOCC4)n3)ccnc2c1` are 1176.4, 17.2 µg/mL (≈ 33.4 µM) and 0.0482 µg/mL (≈ 0.0937 µM).
Taken in the same sequence, the figures for `CCCCNC(=O)C(=O)NCCCNc1ccnc2cc(Cl)ccc12` were 38.13, 15.7 µg/mL (≈ 43.2 µM) and 0.233 µg/mL (≈ 0.643 µM).
As for `CCN(CC)CCNc1nc(NCCCNc2ccnc3cc(Cl)ccc23)nc(N2CCOCC2)n1`, the “Ratio CC50/IC50” value in assay [1] is 1068.32. In addition, the IC50 turned out to be 10.6 µg/mL (≈ 20.7 µM) with Plasmodium yoelii [2] and 0.0403 µg/mL (≈ 0.0783 µM) in the assay with Plasmodium falciparum (setting [4]).
Consider `Cn1cc(C(=O)C(=O)N2CCN(c3ccnc4cc(Cl)ccc34)CC2)c2ccccc21`, for which, in the assay on Plasmodium falciparum (vero), the IC50 result is “Not Active”.
On the same count and under the same terms, the same measure for `O=C(NCCCN1CCOCC1)C(=O)N1CCN(c2ccnc3cc(Cl)ccc23)CC1`: “Not Active”; for `Cn1cc(C(=O)C(=O)N2CCN(CCNc3ccnc4cc(Cl)ccc34)CC2)c2ccccc21`: “Not Active”.
In the case of `CCN(CC)CCNC(=O)C(=O)NCCNc1ccnc2cc(Cl)ccc12`, the “Ratio CC50/IC50” value in assay [1] is reported as 605.61. The IC50 is 7.01 µg/mL (≈ 17.9 µM) with Plasmodium yoelii [2] and 0.0503 µg/mL (≈ 0.128 µM) in the assay with Plasmodium falciparum (setting [4]).
For the molecule `CN1CCN(c2nc(NCCNc3ccnc4cc(Cl)ccc34)nc(N3CCCCC3)n2)CC1`, the Activity entry in the assay with Plasmodium yoelii [3] is “Toxic”. The “Ratio CC50/IC50” value in assay [1] is 958.12. Also, the half-inhibitory concentration (IC50) in the assay on Plasmodium yoelii [2] is 9.1 µg/mL (≈ 18.9 µM); in the assay with Plasmodium falciparum (setting [4]) it was 0.00788 µg/mL (≈ 0.0163 µM).
Take `CCCCNC(=O)C(=O)N1CCN(CCNc2ccnc3cc(Cl)ccc23)CC1`: the IC50 entry in the assay on Plasmodium falciparum (vero) is listed as “Not Active”.
Consider `CCN(CC)CCNc1nc(NCCCNc2ccnc3cc(Cl)ccc23)nc(N2CCCCC2)n1`, for which the “Ratio CC50/IC50” value in assay [1] is on record as 1011.15. For the same molecule, the IC50 in the assay with Plasmodium yoelii [2] came out at 7.45 µg/mL (≈ 14.5 µM); in the assay with Plasmodium falciparum (setting [4]), 0.00897 µg/mL (≈ 0.0175 µM).
Regarding `CCCCNC(=O)C(=O)N1CCN(c2ccnc3cc(Cl)ccc23)CC1`, the half-maximal inhibitory concentration (IC50) result in the assay with Plasmodium falciparum (vero) is “Not Active”.
On the same count and under the same terms, to `O=C(C(=O)N1CCN(CCNc2ccnc3cc(Cl)ccc23)CC1)c1c[nH]c2ccccc12` belongs “Not Active”.
Consider `O=C(NCCNc1ccnc2cc(Cl)ccc12)C(=O)NCCN1CCOCC1`, for which the “Ratio CC50/IC50” value in assay [1] is recorded as 567.43. Moreover, the IC50 with Plasmodium yoelii [2] was found to be 6.87 µg/mL (≈ 16.9 µM); in the assay on Plasmodium falciparum (setting [4]), 0.0908 µg/mL (≈ 0.224 µM).
As to `CN1CCN(c2nc(NCCCNc3ccnc4cc(Cl)ccc34)nc(N3CCOCC3)n2)CC1`, in assay [1], the “Ratio CC50/IC50” value came to 704.25. The figures for the half-inhibitory concentration (IC50) with Plasmodium yoelii [2] and in the assay with Plasmodium falciparum (setting [4]) were 8.55 µg/mL (≈ 17.2 µM) and 0.0401 µg/mL (≈ 0.0805 µM), respectively.
As to `O=C(NCCCN1CCOCC1)C(=O)NCCNc1ccnc2cc(Cl)ccc12`, in the assay on Plasmodium yoelii [3] (N67, ip, 96 h, route intraperitoneal), the inhibition in vivo at 50 mg/kg turned out to be 43.6%. Further, in assay [1], the “Ratio CC50/IC50” value worked out at 1567.05. In addition, the IC50 was found to be 7.18 µg/mL (≈ 17.1 µM) with Plasmodium yoelii [2] and 0.0313 µg/mL (≈ 0.0746 µM) in the assay on Plasmodium falciparum (setting [4]).

A word on the IC50: it is the midpoint of a concentration-inhibition curve. In general, inhibition in vivo refers to the drop in the measured response relative to a control, in per cent.
